Assay results as given in ChEMBL document CHEMBL1944511, “Bakuchiol derivatives as novel and potent cytotoxic agents: a report” (Eur J Med Chem, 2012).

What was measured:
Assay type in all cases: functional
[1] = test system: PC-3; assay: Growth inhibition of human PC3 cells at 50 uM after 48 hrs by sulpharhodamine B assay; settings: PC-3, 48 h, read-out: GI
How it was run: (§1)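 Cells grown in RPMI-1640/MEM with 10% FCS, penicillin/streptomycin, 37 °C, 5% CO2. Seeded in 96-well plates, allowed to adhere overnight, then exposed 48 h to analogs in DMSO (vehicle <0.2% in controls). TCA-fixed, stained with 0.4% SRB in 1% acetic acid, dye solubilized in 10 mM Tris base, OD 570 nm (ref 620 nm). Mean ± SD of three experiments run in triplicate.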

[2] = test system: HeLa; assay: Growth inhibition of human HeLa cells at 50 uM after 48 hrs by sulpharhodamine B assay; settings: read-out: GI
How it was run: (§2)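 This is the SRB protein-stain assay on adherent cells in RPMI-1640/MEM with 10% FCS. Each compound in DMSO (vehicle <0.2%) was applied at a single fixed concentration for 48 h. Cells were fixed with TCA and stained with SRB, and the dye was solubilised in Tris and read at 570/620 nm. Percent growth inhibition is relative to vehicle-treated controls, reported as mean ± SD of three experiments run in triplicate.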

[3] = test system: OVCAR-5; assay: Growth inhibition of human OVCAR5 cells at 50 uM after 48 hrs by sulpharhodamine B assay; settings: OVCAR-5, 48 h, read-out: GI; how it was run: as §2
[4] = test system: IMR-32; assay: Growth inhibition of human IMR32 cells at 50 uM after 48 hrs by sulpharhodamine B assay; settings: IMR-32, 48 h, read-out: GI; how it was run: as §2
[5] = test system: THP-1; assay: Growth inhibition of human THP1 cells at 50 uM after 48 hrs by sulpharhodamine B assay; settings: THP-1, 48 h, read-out: GI; how it was run: as §1
[6] = test system: A549; assay: Growth inhibition of human A549 cells at 50 uM after 48 hrs by sulpharhodamine B assay; settings: A549, 48 h, read-out: GI; how it was run: as §2
[7] = test system: MCF7; assay: Growth inhibition of human MCF7 cells at 50 uM after 48 hrs by sulpharhodamine B assay; settings: MCF7, 48 h, read-out: GI; how it was run: as §2

Structure (SMILES) | inhibition of growth at 50 µM [1] [%] | inhibition of growth at 50 µM [2] [%] | inhibition of growth at 50 µM [3] [%] | inhibition of growth at 50 µM [4] [%] | inhibition of growth at 50 µM [5] [%] | inhibition of growth at 50 µM [6] [%] | inhibition of growth at 50 µM [7] [%]
COc1ccc(/C=C/[C@@](C)(/C=C/c2ccc(O)cc2)CCC=C(C)C)cc1 | 50 | 20 | 20 | 6 | 52 | 40 | 55
C=C[C@@](C)(/C=C/c1ccc(O)cc1)CC/C=C(/C)C=O | 51 | 40 | 22 | 53 | 54 | 35 | 12
C=C[C@@](C)(/C=C/c1ccc(OC(=O)CCCCC)cc1)CCC=C(C)C | 28 | 50 | 13 | 19 | 54 | 58 | 18
C=C[C@@](C)(/C=C/c1ccc(OC(=O)CC)cc1)CCC=C(C)C | 54 | 48 | 52 | 63 | 60 | 42 | 23
CC[C@](C)(CCCC(C)C)CCc1ccc(O)cc1 | 40 | 42 | 43 | 53 | 58 | 49 | 46
C=C[C@@](C)(/C=C/c1ccc(O)c([N+](=O)[O-])c1)CCC=C(C)C | 52 | 49 | 55 | 50 | 55 | 52 | 49
COc1ccccc1/C=C/[C@@](C)(/C=C/c1ccc(O)cc1)CCC=C(C)C | 46 | 50 | 38 | 68 | 62 | 10 | 42
C=C[C@@](C)(/C=C/c1ccc(O)c(N)c1)CCC=C(C)C | 28 | 48 | 33 | 39 | 48 | 41 | 17
CC(C)=CCCC(C)(/C=C/c1ccc(O)cc1)/C=C/c1ccc(O)cc1 | 32 | 32 | 33 | 30 | 66 | 33 | 31
COc1ccc(/C=C/[C@@](C)(/C=C/c2ccc(O)cc2)CCC=C(C)C)cc1C=O | 34 | 31 | 33 | 35 | 45 | 32 | 36
C=C[C@@](C)(/C=C/c1ccc(OC(=O)CCCCCCC)cc1)CCC=C(C)C | 22 | 53 | 42 | 51 | 62 | 15 | 12
CCCOc1ccc(/C=C/[C@@](C)(/C=C/c2ccc(O)cc2)CCC=C(C)C)cc1Cl | 7 | 4 | 12 | 8 | 20 | 5 | 47
C=C[C@@](C)(/C=C/c1ccc(OC(=O)CCCC)cc1)CCC=C(C)C | 42 | 23 | 3 | 21 | 15 | 38 | 25
CC[C@](C)(CCCC(C)C)CCc1cc(Br)c(O)c(Br)c1 | 50 | 42 | 8 | 21 | 51 | 40 | 42
C=C[C@@](C)(/C=C/c1ccc(OC(=O)CCC)cc1)CCC=C(C)C | 38 | 36 | 41 | 54 | 54 | 50 | 20
C=C[C@@](C)(/C=C/c1ccc(O)cc1)CCC1OC1(C)C (some centres not stated) | 46 | 32 | 12 | 59 | 52 | 44 | 33
COc1ccc(/C=C/[C@@](C)(/C=C/c2ccc(O)cc2)CCC=C(C)C)cc1CO | 39 | 36 | 38 | 34 | 58 | 41 | 42
COc1ccc(/C=C/C(C)(/C=C/c2ccc(OC)cc2)CCC=C(C)C)cc1 | 29 | 11 | 25 | 27 | 62 | 15 | 13
CC[C@](C)(CCCC(C)C)CCc1ccc(O)c(I)c1 | 8 | 43 | 11 | 21 | 58 | 12 | 40
C=C[C@@](C)(/C=C/c1ccc(OC(=O)CCCCCCCCCCCCCCC)cc1)CCC=C(C)C | 62 | 51 | 64 | 54 | 62 | 61 | 24
CC(C)=CCC[C@](C)(/C=C/c1ccc(O)cc1)/C=C/c1ccc(F)cc1 | 33 | 43 | 29 | 37 | 60 | 31 | 28
